Assay outcomes (PubChem BioAssay)
TAAR1 ag – agonists of human TAAR1. Q96RJ0. CHO RD-HGA16 TAAR1, Fluo-8 calcium fluorescence; vehicle wells 0%, saturating PEA agonist 100%. activation, % at 3 µM. 0.99% of 360,000 active. AID 624467;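 active means activation above the mean activation of all test compounds in the run plus 3 SD, cut at about 38% in these data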
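Assay system – CHO-derived RD-HGA16 cells with stable Gα16 and human TAAR1 · Compound dosing – one-point dosing at 3 µM (nominal) · Incubation – 17-24 h seeding, 75 min 37 °C dye, 30 min RT · Measured by – kinetic Fluo-8 calcium fluorescence · Control set – DMSO vehicle as 0%, PEA at EC100 as 100% · Repeats – single well for each compound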
V1aR counter – activates human V1a receptor in oxytocin agonist counter-screen; P37288; CHO-V1R cells, Fluo-8 calcium fluorescence, agonist mode; 0% DMSO, 100% 3 nM vasopressin; activation, % at 3 µM; 0.25% of 320,000 active; AID 2797;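 active means activation above the mean activation of all tested compounds plus 3 SD, per screening run, cut at about 20% in these data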;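 further: signal is peak over basal fluorescence ratio across a 100 second FLIPR read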
Target sequence (P37288 whole entry, looked up): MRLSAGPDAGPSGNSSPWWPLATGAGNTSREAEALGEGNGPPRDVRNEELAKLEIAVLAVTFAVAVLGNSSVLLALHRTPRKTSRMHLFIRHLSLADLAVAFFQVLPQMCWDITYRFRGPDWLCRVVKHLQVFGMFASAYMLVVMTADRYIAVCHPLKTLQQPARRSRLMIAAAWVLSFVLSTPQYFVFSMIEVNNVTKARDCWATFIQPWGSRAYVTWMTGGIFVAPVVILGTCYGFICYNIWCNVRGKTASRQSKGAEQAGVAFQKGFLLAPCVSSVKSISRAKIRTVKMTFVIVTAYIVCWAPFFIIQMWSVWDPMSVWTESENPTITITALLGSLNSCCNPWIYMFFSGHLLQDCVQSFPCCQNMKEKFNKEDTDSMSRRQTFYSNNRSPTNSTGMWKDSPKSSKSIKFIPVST
OXTR potentiate – human OXTR potentiation; P30559; CHO-OTR cells, Fluo-8 calcium fluorescence, potentiator mode; 0% = oxytocin EC15, 100% = EC100; activation, % at 3 µM; 0.061% of 320,000 active; AID 2445;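 active means activation above that plate's cutoff, the mean activation of tested compounds plus 3 SD, cut at about 6.6% in these data, passing the limit was not always enough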;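 further: 100% uses oxytocin at 75 nM as the full agonist control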
Target sequence (P30559 whole entry, looked up): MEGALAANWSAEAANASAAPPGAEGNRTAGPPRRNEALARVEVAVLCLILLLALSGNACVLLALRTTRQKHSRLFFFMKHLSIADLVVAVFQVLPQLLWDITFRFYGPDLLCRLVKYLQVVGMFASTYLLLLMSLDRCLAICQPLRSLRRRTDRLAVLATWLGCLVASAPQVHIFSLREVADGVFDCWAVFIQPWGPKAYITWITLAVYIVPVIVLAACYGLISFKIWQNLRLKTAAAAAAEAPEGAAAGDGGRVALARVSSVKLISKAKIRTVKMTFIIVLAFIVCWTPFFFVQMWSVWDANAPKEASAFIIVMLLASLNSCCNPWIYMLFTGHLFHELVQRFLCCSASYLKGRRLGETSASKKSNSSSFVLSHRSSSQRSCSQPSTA
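Material: CHO-OTR cells, human receptor; compound dosing: single dose, 3.0 µM nominal final compound concentration; schedule: 6 min compound pre-incubation at room temperature, 100 s kinetic read; measured by: kinetic Fluo-8 calcium fluorescence; read-out basis: % activation vs EC15 and EC100 oxytocin; controls: EC15 oxytocin alone as 0%, 75 nM oxytocin as 100%; replicates: singlicate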
TAAR1 antagonist – human TAAR1 antagonism. 1.5% of 360,000 active. CHO RD-HGA16 TAAR1, Fluo-8 calcium fluorescence, antagonist. AID 624466. Q96RJ0. inhibition, % at 3 µM;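 active means inhibition above a per-plate cutoff, the mean inhibition of test compounds on that plate plus 3 SD, cut at about 49% in these data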;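 further: 0% = DMSO plus EC80 beta-PEA response and 100% = DMSO alone without agonist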
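Assay system: RD-HGA16 CHO cells with stable hTAAR1 and Gα16 / Reagent: EC80 β-phenethylamine stimulus / Doses: 3 µM, single point / Timing: dye loading 75 min at 37 °C, then 30 min room temperature / Measured by: Fluo-8 intracellular calcium dye fluorescence, real-time kinetic reads / Controls: vehicle wells and EC80 agonist wells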
OXTR ag – human OXTR agonism | P30559 | CHO-OTR cells, Fluo-8 calcium fluorescence; normalized: DMSO 0%, oxytocin 100% | activation, % at 3 µM | 0.32% of 320,000 active | AID 2435;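 active means activation above the mean of all tested compounds plus 3 SD, cutoff set per screening run, cut at about 20% in these data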;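 further: peak over basal fluorescence ratio from a 100 s FLIPR kinetic read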
TAAR1 ag conf – confirmation of human TAAR1 agonists | CHO RD-HGA16 TAAR1, Fluo-8 calcium fluorescence; scaled: DMSO 0%, maximal phenethylamine 100% | activation, % at 3 µM | AID 651783 | shares compounds with TAAR1 ag | 82% of 2,400 active;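 active means activation above a cutoff set at the run's mean compound activation plus 3 SD, cut at about 39% in these data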
Ga16 ag counter – counter-screen for TAAR1 agonists: nonselective agonists in parental cells. shares compounds with TAAR1 ag. CHO-Ga16 parental, Fluo-8 calcium fluorescence; normalized to maximal ATP response, DMSO zero. activation, % at 3 µM. 50% of 2,400 active. AID 651787;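 active means activation above the run cutoff, the mean activation over all tested wells plus 3 SD, cut at about 12% in these data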;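 further: 0% = DMSO wells and 100% = maximal ATP response on the peak over basal ratio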
TAAR1 desensitize – human TAAR1 agonist that also desensitizes the receptor. 46% of 2,400 active. inhibition, % at 3 µM. CHO RD-HGA16 hTAAR1, Fluo-8 calcium, beta-PEA response inhibition. shares compounds with TAAR1 ag;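 active means inhibition above the run cutoff, the mean inhibition of all test compounds plus 3 SD, cut at about 49% in these data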;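 further: beta-PEA stimulus applied at its EC80; loss of beta-PEA calcium signal after compound pretreatment read as receptor desensitization; 0% = DMSO with beta-PEA at EC80 and 100% = DMSO alone without agonist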
Ga16 nonsel ant – counter-screen for TAAR1 agonists: nonselective Ga16 antagonists. CHO-Ga16 ATP-induced calcium, Fluo-8 fluorescence. 39% of 2,400 active. inhibition, % at 3 µM. shares compounds with TAAR1 ag;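 active means inhibition above the plate's mean compound inhibition plus 3 SD, computed per plate, cut at about 22% in these data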;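 further: 0% = EC80 ATP with DMSO and 100% = DMSO wells without ATP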
* marks the source's active call; other numbers are inactive results; · = no result shown; + = active, no number. Rows were chosen to be rich in hits. Some 2.3% of all compounds tested hit in one or more screens of this group.

SMILES | TAAR1 ag | V1aR counter | OXTR potentiate | TAAR1 antagonist | OXTR ag | TAAR1 ag conf | Ga16 ag counter | TAAR1 desensitize | Ga16 nonsel ant
COc1ccc(CN2CCN(Cc3cccc(OC)c3)C(CCO)C2)cc1 (centres undefined) | 5.5 | 1.5 | -0.7 | -6.8 | 2.6 | · | · | · | ·
CCOC(=O)C1=NN(C(=O)c2ccc(C)cc2)C(O)(c2ccc(Cl)cc2)C1 (centres undefined) | 115.7* | 32.2* | -20.2 | 72.8* | 36.6* | 69.4* | 78.7* | 31.9 | 41.5*
C=CCNc1nc(C(F)(F)F)nc2c1nnn2Cc1ccccc1Cl | 49.9* | 0.1 | -11.6 | 16.1 | -0.8 | 54.2* | 35.2* | 8.7 | 3.6
Cc1ccc(-n2cc(CNC(C)c3cnn(C)c3C)c(-c3ccc(F)cc3)n2)cc1 (centres undefined) | 8.1 | 3.4 | -0.6 | -14.6 | 6.7 | · | · | · | ·
CCCCn1c(N)c(N(CC(C)C)C(=O)c2ccco2)c(=O)[nH]c1=O | -0.2 | 1.1 | -2.7 | -15.1 | -1.1 | · | · | · | ·
CCN(CCn1cccn1)C(=O)CC1C(=O)NCCN1CCc1ccccc1 (centres undefined) | 77.7* | 1.0 | -7.6 | 29.7 | -0.6 | 93.4* | 1.7 | 82.1* | 2.1
OCC1(CCOc2ccccc2)CCN(CCCn2cccn2)CC1 | -0.4 | 1.4 | -5.0 | -16.7 | 0.5 | · | · | · | ·
COc1cccc(CN2CCN(Cc3cc4ccccc4[nH]3)CC2CCO)c1 (centres undefined) | 62.6* | 17.7 | -7.5 | 69.3* | 10.2 | 70.2* | 49.4* | 80.6* | 56.3*
CN(C)c1ccc(C(=O)OCC(=O)Nc2ccc(N3CCOCC3)cc2)cc1 | 51.4* | -0.1 | -4.6 | -6.5 | 0.0 | 2.4 | 9.8 | 7.7 | 1.1
O=C(NCCc1ccccc1)C1CC(=O)N(CCc2ccccc2)C1 (centres undefined) | 43.8* | 1.1 | -9.5 | -6.2 | 0.0 | 67.5* | 0.1 | 30.2 | 8.1
O=C(COc1c(F)c(F)c(C(F)(F)F)c(F)c1F)Nc1ccc(N2CCOCC2)c(Cl)c1 | 21.6 | 3.3 | -13.3 | 12.1 | 3.5 | · | · | · | ·
C#CCNC(=O)C[C@@H]1C[C@@]2(C(=O)OC)CCCCC=C2N(Cc2ccc3c(c2)OCO3)C1=O | 3.3 | · | · | 2.9 | · | · | · | · | ·
COCC1CN(CCc2ccc(F)cc2)S(=O)(=O)c2c(F)cccc2O1 (centres undefined) | 5.3 | · | · | -2.7 | · | · | · | · | ·
Cc1nc2sc(C(c3ccco3)N3CCc4ccccc4C3)c(O)n2n1 (centres undefined) | 75.6* | 1.2 | -6.7 | 53.9* | 0.1 | 95.9* | 7.6 | 70.5* | 4.3
O=C(CCNS(=O)(=O)c1ccc(Br)cc1)NCC(c1cccs1)N1CCOCC1 (centres undefined) | 1.4 | · | · | -9.6 | · | · | · | · | ·
O=C(CC1C(=O)NCCN1CCCc1ccccc1)NCCc1ccccc1Cl (centres undefined) | 70.2* | 7.8 | -5.7 | 49.0* | 2.6 | 86.3* | 4.6 | 78.5* | 9.3
Nc1ncnc2c1ncn2CCNCCc1ccccc1 | 46.2* | 10.3 | -6.4 | -16.1 | -0.4 | 64.1* | 0.5 | 2.4 | 0.1
COc1ccc(NC(=O)C2CC(c3c(F)cccc3Cl)=NO2)cc1 (centres undefined) | 2.7 | 2.5 | -3.0 | 10.6 | 1.4 | · | · | · | ·
CN1/C(=C\C=C2/SC(=S)NC2=O)C(C)(C)c2ccccc21 | 289.5* | 100.0* | -18.2 | 109.4* | 123.0* | 69.6* | 84.9* | 84.5* | 85.7*
CN(C)S(=O)(=O)c1cccc(NC(=O)c2ccc(S(=O)(=O)N3CCCCC3)cc2)c1 | 7.2 | 2.5 | -9.8 | 10.7 | 1.4 | · | · | · | ·
CCOCCCN(C)C1CCN(C(=O)c2oc3ccccc3c2NC(=O)Cc2ccc(F)cc2)CC1 | -0.1 | 0.4 | -2.8 | -0.8 | -1.0 | · | · | · | ·
COc1cc(C=NNC(=O)Cn2nc(C)cc2C)ccc1OC(=O)C1CC1 | + | 0.1 | -3.3 | -1.9 | 0.5 | 2.0 | 2.1 | 4.9 | 0.7
CC(=O)C1=C(C)N(Cc2ccc(F)cc2)C(=S)NC1c1cccc(Cl)c1 (centres undefined) | 1.3 | · | · | 46.6 | · | · | · | · | ·
N=C1/C(=C\c2coc3ccccc3c2=O)C(=O)N=C2SC=CN12 | 148.2* | 84.5* | -9.8 | 59.6* | 115.8* | 110.5* | 117.8* | 75.2* | 75.5*
C[C@H]1[C@H](c2ccccc2)Oc2cccc(NCCc3ccccc3)c2S(=O)(=O)N1Cc1ccc(F)cc1 | 78.9* | · | · | 2.1 | · | 70.2* | 2.0 | 17.6 | 9.7
SMILES | TAAR1 ag | V1aR counter | OXTR potentiate | TAAR1 antagonist | OXTR ag | TAAR1 ag conf | Ga16 ag counter | TAAR1 desensitize | Ga16 nonsel ant
CC(C)(C)CN1CCNC(=O)C1CC(=O)NCCc1ccccc1F (centres undefined) | · | -0.4 | -15.1 | · | -0.5 | · | 2.4 | · | 5.0
Cc1nonc1C1CCCN1C(=O)c1cc(COc2ccc(F)cc2F)on1 (centres undefined) | -0.1 | 0.5 | -0.6 | -22.3 | 3.2 | · | · | · | ·
COc1ccccc1Cc1c(C2CCCCC2)nc2c(C)cc(Br)cn12 | -1.0 | · | · | -2.7 | · | · | · | · | ·
COc1ccc(CNS(=O)(=O)c2ccccc2Br)c(OC)c1 | 2.0 | · | · | -28.9 | · | · | · | · | ·
CN(Cc1ccccc1)C(=O)COC(=O)c1cc(S(=O)(=O)N(C)C)ccc1N1CCCC1 | 2.8 | 0.5 | -14.6 | -7.0 | -1.3 | · | · | · | ·
c1ccc(-c2cc3c(N4CCN(c5ccccc5)CC4)ncnc3s2)cc1 | 2.3 | 0.0 | -11.1 | 31.8 | -1.4 | · | · | · | ·
Cc1ccc(C(=O)NNC(=S)NC(=O)c2ccc(Cl)cc2Cl)cc1 | 171.9* | 116.9* | -14.3 | 107.7* | 100.6* | 160.9* | 123.0* | 106.7* | 101.2*
Cc1ccc(C(=O)NCC(=O)NCC(=O)OCc2ccc(F)cc2)cc1 | 7.0 | 0.0 | -7.4 | -19.6 | -0.8 | · | · | · | ·
O=C(Cc1ccccc1)NC(NCCc1ccccc1)C(Cl)(Cl)Cl (centres undefined) | 43.5* | 3.1 | -24.1 | 8.6 | -0.7 | 49.9* | 2.3 | 15.0 | 7.6
Cc1ccc(C(=O)NC(=S)NCc2ccccc2)cc1 | 2.3 | -1.3 | -3.9 | -7.2 | -1.6 | · | · | · | ·
COc1ccc(S(=O)(=O)N2CCCC2CNC(=O)C(=O)NCCc2ccccc2)cc1 (centres undefined) | 92.0* | 1.0 | -11.5 | 96.7* | -0.9 | 86.6* | 9.9 | 86.6* | 30.0*
Cc1cc(C(=O)COC(=O)c2ccc(O)cc2)c(C)n1CCc1ccc(F)cc1 | 36.1 | 1.9 | -11.5 | 19.9 | 3.9 | · | · | · | ·
